Results: ChEMBL document CHEMBL4346706, “Anti-trypanosomal activity of doubly modified salinomycin derivatives” (Eur J Med Chem, 2019)
Calls of active or inactive are those of the source. The rule behind the calls is not given here.

Tests used:
[1] = Selectivity index, ratio of GI50 for human HL60 cells to GI50 for bloodstream form of Trypanosoma brucei 427-221a; assay type: toxicity; settings: read-out: RatioGI50
[2] = Cytotoxicity against human HL60 cells assessed as growth inhibition after 24 hrs by resazurin dye based assay; assay type: cell-based, HL-60
Procedure, shortened: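 HL-60 cells seeded at 5 × 10^4 ml^-1 in Baltz medium with 16.7% heat-inactivated bovine serum, 0.9% DMSO. 37 °C, 5% CO2. Tenfold dilutions from 100 μM to 1 pM. After 24 h, resazurin added and incubation continued a further 48 h. Absorbance read at 570 nm, reference 630 nm. GI50 by linear interpolation against DMSO-only wells. Mean ± SD of three independent experiments.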

Trypanosoma brucei [3] = assay: Antitrypanosomal activity against bloodstream form of Trypanosoma brucei 427-221a assessed as growth inhibition measured after 72 hrs by resazurin dye based assay
Trypanosoma brucei [4] = assay: Antitrypanosomal activity against bloodstream form of Trypanosoma brucei 427-221a assessed as increase in iono-phoresis by measuring cell swelling at 100 uM measured every 10 mins for 1 hr by light scattering based microplate reader analysis; assay type: functional, organism-based
Procedure, shortened: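 Light-scattering swelling assay. Bloodstream forms at 5 × 10^7 cells ml^-1 in Baltz medium with 100 μM ionophore and 0.9% DMSO; controls had DMSO only. Absorbance at 490 nm read every 10 min for one hour. A fall in absorbance is taken as a rise in cell volume. Means of three experiments.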

[5] = Antiproliferative activity against human HMLER cells assessed as reduction in cell viability after 72 hrs by Cell-Titer Blue reagent based fluorescence microplate reader analysis; assay type: functional

Compound | selectivity ratio [1] | GI50 at 24 h [2] | GI50 (Trypanosoma brucei [3]) | Activity (Trypanosoma brucei [4]) | IC50 [5]
CC[C@@H](C(=O)[C@@H](C)[C@@H](O)[C@H](C)[C@@H]1O[C@@H]([C@@H](CC)C(=O)NCCc2ccc(F)cc2)CC[C@@H]1C)[C@H]1O[C@]2(C=C[C@@H](O)[C@]3(CC[C@@](C)([C@H]4CC[C@](O)(CC)[C@H](C)O4)O3)O2)[C@H](C)C[C@@H]1C | 4 | 11.6 µM | 2.87 µM | – | –
CC[C@@H](C(=O)[C@@H](C)[C@@H](O)[C@H](C)[C@@H]1O[C@@H]([C@@H](CC)C(=O)ONC(=O)c2ccccc2)CC[C@@H]1C)[C@H]1O[C@]2(C=C[C@@H](O)[C@]3(CC[C@@](C)([C@H]4CC[C@](O)(CC)[C@H](C)O4)O3)O2)[C@H](C)C[C@@H]1C | 21.1 | 3.58 µM | 0.17 µM | – | –
C#CCOC(=O)[C@H](CC)[C@H]1CC[C@H](C)[C@H]([C@@H](C)[C@H](O)[C@H](C)C(=O)[C@H](CC)[C@H]2O[C@]3(C=CC(=O)[C@]4(CC[C@@](C)([C@H]5CC[C@](O)(CC)[C@H](C)O5)O4)O3)[C@H](C)C[C@@H]2C)O1 | 9.8 | 29.6 µM | 3.03 µM | – | –
CC[C@@H](C(=O)[C@@H](C)[C@@H](O)[C@H](C)[C@@H]1O[C@@H]([C@@H](CC)C(=O)O)CC[C@@H]1C)[C@H]1O[C@]2(C=CC(=O)[C@]3(CC[C@@](C)([C@H]4CC[C@](O)(CC)[C@H](C)O4)O3)O2)[C@H](C)C[C@@H]1C | 252 | 9.21 µM | 0.037 µM | Active | –
C#CCNC(=O)[C@H](CC)[C@H]1CC[C@H](C)[C@H]([C@@H](C)[C@H](O)[C@H](C)C(=O)[C@H](CC)[C@H]2O[C@]3(C=C[C@@H](O)[C@]4(CC[C@@](C)([C@H]5CC[C@](O)(CC)[C@H](C)O5)O4)O3)[C@H](C)C[C@@H]2C)O1 | 11.6 | 35.5 µM | 3.06 µM | – | –
CC[C@@H](C(=O)[C@@H](C)[C@@H](O)[C@H](C)[C@@H]1O[C@@H]([C@@H](CC)C(=O)OCC(F)(F)F)CC[C@@H]1C)[C@H]1O[C@]2(C=CC(=O)[C@]3(CC[C@@](C)([C@H]4CC[C@](O)(CC)[C@H](C)O4)O3)O2)[C@H](C)C[C@@H]1C | > 33.2 | > 100 µM | 3.01 µM | – | –
C#CCN[C@@H]1C=C[C@]2(O[C@H]([C@@H](CC)C(=O)[C@@H](C)[C@@H](O)[C@H](C)[C@@H]3O[C@@H]([C@@H](CC)C(=O)O)CC[C@@H]3C)[C@@H](C)C[C@H]2C)O[C@@]12CC[C@@](C)([C@H]1CC[C@](O)(CC)[C@H](C)O1)O2 | 300 | 10.5 µM | 0.035 µM | Active | 0.1 µM
C#CCNC(=O)[C@H](CC)[C@H]1CC[C@H](C)[C@H]([C@@H](C)[C@H](O)[C@H](C)C(=O)[C@H](CC)[C@H]2O[C@]3(C=CC(=O)[C@]4(CC[C@@](C)([C@H]5CC[C@](O)(CC)[C@H](C)O5)O4)O3)[C@H](C)C[C@@H]2C)O1 | 12.1 | 38.6 µM | 3.18 µM | – | –
CC[C@@H](C(=O)[C@@H](C)[C@@H](O)[C@H](C)[C@@H]1O[C@@H]([C@@H](CC)C(=O)ONC(=O)c2ccccc2)CC[C@@H]1C)[C@H]1O[C@]2(C=CC(=O)[C@]3(CC[C@@](C)([C@H]4CC[C@](O)(CC)[C@H](C)O4)O3)O2)[C@H](C)C[C@@H]1C | 70 | 2.24 µM | 0.032 µM | inactive | –
CC[C@@H](C(=O)[C@@H](C)[C@@H](O)[C@H](C)[C@@H]1O[C@@H]([C@@H](CC)C(=O)NCCc2ccc(F)cc2)CC[C@@H]1C)[C@H]1O[C@]2(C=CC(=O)[C@]3(CC[C@@](C)([C@H]4CC[C@](O)(CC)[C@H](C)O4)O3)O2)[C@H](C)C[C@@H]1C | 31.7 | 94.7 µM | 2.99 µM | – | –
CC[C@@H](C(=O)[C@@H](C)[C@@H](O)[C@H](C)[C@@H]1O[C@@H]([C@@H](CC)C(=O)ONC(=O)c2ccccc2O)CC[C@@H]1C)[C@H]1O[C@]2(C=C[C@@H](O)[C@]3(CC[C@@](C)([C@H]4CC[C@](O)(CC)[C@H](C)O4)O3)O2)[C@H](C)C[C@@H]1C | 60.6 | 2.12 µM | 0.035 µM | inactive | –
Cc1ccc(C(=O)Nc2ccc(S(=O)(=O)O)c3cc(S(=O)(=O)O)cc(S(=O)(=O)O)c23)cc1NC(=O)c1cccc(NC(=O)Nc2cccc(C(=O)Nc3cc(C(=O)Nc4ccc(S(=O)(=O)O)c5cc(S(=O)(=O)O)cc(S(=O)(=O)O)c45)ccc3C)c2)c1 [SURAMIN] | > 3120 | > 100 µM | 0.032 µM | – | –
C#CCOC(=O)[C@H](CC)[C@H]1CC[C@H](C)[C@H]([C@@H](C)[C@H](O)[C@H](C)C(=O)[C@H](CC)[C@H]2O[C@]3(C=C[C@@H](O)[C@]4(CC[C@@](C)([C@H]5CC[C@](O)(CC)[C@H](C)O5)O4)O3)[C@H](C)C[C@@H]2C)O1 | 10.2 | 30 µM | 2.93 µM | – | –
C#CCNC(=O)[C@H](CC)[C@H]1CC[C@H](C)[C@H]([C@@H](C)[C@H](O)[C@H](C)C(=O)[C@H](CC)[C@H]2O[C@]3(C=C[C@@H](NCC#C)[C@]4(CC[C@@](C)([C@H]5CC[C@](O)(CC)[C@H](C)O5)O4)O3)[C@H](C)C[C@@H]2C)O1 | 12.8 | 38.9 µM | 3.04 µM | – | –
CC[C@@H](C(=O)[C@@H](C)[C@@H](O)[C@H](C)[C@@H]1O[C@@H]([C@@H](CC)C(=O)ONC(=O)c2ccccc2O)CC[C@@H]1C)[C@H]1O[C@]2(C=CC(=O)[C@]3(CC[C@@](C)([C@H]4CC[C@](O)(CC)[C@H](C)O4)O3)O2)[C@H](C)C[C@@H]1C | 56.8 | 1.93 µM | 0.034 µM | inactive | –
CC[C@@H](C(=O)[C@@H](C)[C@@H](O)[C@H](C)[C@@H]1O[C@@H]([C@@H](CC)C(=O)OCC(F)(F)F)CC[C@@H]1C)[C@H]1O[C@]2(C=C[C@@H](O)[C@]3(CC[C@@](C)([C@H]4CC[C@](O)(CC)[C@H](C)O4)O3)O2)[C@H](C)C[C@@H]1C | 11.2 | 32.5 µM | 2.9 µM | – | –
CC[C@@H](C(=O)[C@@H](C)[C@@H](O)[C@H](C)[C@@H]1O[C@@H]([C@@H](CC)C(=O)O)CC[C@@H]1C)[C@H]1O[C@]2(C=C[C@@H](O)[C@]3(CC[C@@](C)([C@H]4CC[C@](O)(CC)[C@H](C)O4)O3)O2)[C@H](C)C[C@@H]1C [SALINOMYCIN] | 31.6 | 6.63 µM | 0.21 µM | – | –
